From ChEMBL document CHEMBL3808334, “Synthesis and in vitro evaluation of novel triazine analogues as anticancer agents and their interaction studies with bovine serum albumin” (Eur J Med Chem, 2016)

Key:
Assay type in all cases: functional
[1] = Growth inhibition of human HOP62 cells assessed as cell growth at 10^-4 M incubated for 48 hrs by sulforhodamine B assay; conditions: HOP-62, 48 h, read-out: Activity
NCI-H460 = assay: Growth inhibition of human NCI-H460 cells incubated for 48 hrs by sulforhodamine B assay; conditions: NCI-H460, 48 h
How it was run: (§1)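 Cells were plated at 5,000–40,000 per well according to doubling time and preincubated 24 h at 37 °C in 5% CO2; time-zero plates were then TCA-fixed. Five concentrations (10-fold or ½-log dilutions, DMSO stock) were incubated 48 h. Cells were TCA-fixed, stained with 0.4% SRB and read at 515 nm. GI50 was taken where [(Ti−Tz)/(C−Tz)]×100 = 50.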

[2] = Growth inhibition of human HCT15 cells assessed as cell growth at 10^-4 M incubated for 48 hrs by sulforhodamine B assay; conditions: HCT-15, 48 h, read-out: Activity
How it was run: (§2)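 Cells seeded at 5,000–40,000/well according to doubling time and preincubated 24 h at 37 °C, 5% CO2. Time-zero plates were TCA-fixed. DMSO concentrate was diluted in medium with 50 µg/ml gentamicin to give five concentrations (10-fold or ½ log steps), then exposed 48 h. Cells were TCA-fixed, stained with 0.4% SRB and read at 515 nm. Percent growth was taken against time-zero and control; GI50, TGI and LC50 derived.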

[3] = Growth inhibition of human RXF393 cells assessed as cell growth at 10^-6 M incubated for 48 hrs by sulforhodamine B assay; conditions: RXF 393, 48 h, read-out: Activity
[4] = Growth inhibition of human HCT116 cells assessed as cell growth at 10^-4 M incubated for 48 hrs by sulforhodamine B assay; conditions: HCT-116, 48 h, read-out: Activity; how it was run: as §2
[5] = Growth inhibition of human HCC2998 cells assessed as cell growth at 10 uM incubated for 48 hrs by sulforhodamine B assay; conditions: HCC 2998, 48 h, read-out: Activity
How it was run: (§3)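 Primary screen at one dose (10 µM) across 60 human cancer cell lines. Readout was growth percent relative to untreated control and time-zero.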

CCRF-CEM = assay: Growth inhibition of human CCRF-CEM cells assessed as cell growth at 10^-6 M incubated for 48 hrs by sulforhodamine B assay; conditions: read-out: Activity
How it was run: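 Leukemia line in the five-dose format: five concentrations from 10-fold or ½-log serial dilutions. Plated at 5,000–40,000 cells per well, preincubated 24 h, then compound added for 48 h at 37 °C, 5% CO₂. Sulforhodamine B absorbance read at 515 nm. Growth is computed against time-zero (Tz) and control (C) readings; GI₅₀ is where [(Ti−Tz)/(C−Tz)]×100 = 50.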

SK-MEL-5 = assay: Growth inhibition of human SK-MEL-5 cells assessed as cell growth at 10^-4 M incubated for 48 hrs by sulforhodamine B assay; conditions: SK-MEL-5, 48 h, read-out: Activity
[6] = Growth inhibition of human HCC2998 cells assessed as cell growth at 10^-6 M incubated for 48 hrs by sulforhodamine B assay; conditions: HCC 2998, 48 h, read-out: Activity; how it was run: as §2
SK-MEL-2 = assay: Growth inhibition of human SK-MEL-2 cells assessed as cell growth at 10^-5 M incubated for 48 hrs by sulforhodamine B assay; conditions: SK-MEL-2, 48 h, read-out: Activity
NCI-H522 = assay: Growth inhibition of human NCI-H522 cells incubated for 48 hrs by sulforhodamine B assay; conditions: NCI-H522, 48 h; how it was run: as §1
EKVX = assay: Growth inhibition of human EKVX cells assessed as cell growth at 10 uM incubated for 48 hrs by sulforhodamine B assay; conditions: read-out: Activity; how it was run: as §3
[7] = Growth inhibition of human MOLT4 cells incubated for 48 hrs by sulforhodamine B assay; conditions: MOLT-4, 48 h; how it was run: as §1
[8] = Growth inhibition of human DU145 cells incubated for 48 hrs by sulforhodamine B assay; conditions: DU-145, 48 h; how it was run: as §2
[9] = Growth inhibition of human SF295 cells assessed as cell growth at 10^-4 M incubated for 48 hrs by sulforhodamine B assay; conditions: SF-295, 48 h, read-out: Activity
NCI-H23 [10] = assay: Growth inhibition of human NCI-H23 cells assessed as cell growth at 10^-4 M incubated for 48 hrs by sulforhodamine B assay; conditions: NCI-H23, 48 h, read-out: Activity
[11] = Growth inhibition of human COLO205 cells assessed as cell growth at 10 uM incubated for 48 hrs by sulforhodamine B assay; conditions: COLO 205, 48 h, read-out: Activity; how it was run: as §3
NCI-H23 [12] = assay: Growth inhibition of human NCI-H23 cells assessed as cell growth at 10^-7 M incubated for 48 hrs by sulforhodamine B assay; conditions: NCI-H23, 48 h, read-out: Activity
U-251 = assay: Growth inhibition of human U251 cells incubated for 48 hrs by sulforhodamine B assay; conditions: U-251, 48 h; how it was run: as §1
NCI-H23 [13] = assay: Growth inhibition of human NCI-H23 cells assessed as cell growth at 10 uM incubated for 48 hrs by sulforhodamine B assay; conditions: NCI-H23, 48 h, read-out: Activity
[14] = Growth inhibition of human SNB19 cells assessed as cell growth at 10 uM incubated for 48 hrs by sulforhodamine B assay; conditions: SNB-19, 48 h, read-out: Activity
NCI-H23 [15] = assay: Growth inhibition of human NCI-H23 cells assessed as cell growth at 10^-8 M incubated for 48 hrs by sulforhodamine B assay; conditions: NCI-H23, 48 h, read-out: Activity
M14 = assay: Growth inhibition of human M14 cells assessed as cell growth at 10 uM incubated for 48 hrs by sulforhodamine B assay; conditions: M14, 48 h, read-out: Activity
MDA-MB-468 = assay: Growth inhibition of human MDA-MB-468 cells assessed as cell growth at 10^-7 M incubated for 48 hrs by sulforhodamine B assay; conditions: MDA-MB-468, 48 h, read-out: Activity
NCI-H23 [16] = assay: Growth inhibition of human NCI-H23 cells assessed as cell growth at 10^-6 M incubated for 48 hrs by sulforhodamine B assay; conditions: NCI-H23, 48 h, read-out: Activity
[17] = Growth inhibition of human OVCAR3 cells assessed as cell growth at 10^-4 M incubated for 48 hrs by sulforhodamine B assay; conditions: OVCAR-3, 48 h, read-out: Activity
[18] = Growth inhibition of human SF295 cells assessed as cell growth at 10^-8 M incubated for 48 hrs by sulforhodamine B assay; conditions: SF-295, 48 h, read-out: Activity
[19] = read-out: LC50 (the source's name)
[20] = read-out: pLC50 (the source's name) (converted)

c1ccc(-c2nc(Nc3ccc(-c4nc5ccccc5[nH]4)cc3)nc(N3CCOCC3)n2)cc1
growth at 100 µM [1]: -62% | GI50 (NCI-H460; read-out: GI50): 822 nM | CC50 (NCI-H460; [19]): 6670 nM | TGI (NCI-H460; read-out: TGI): 2460 nM | GI50 (NCI-H460; read-out: pGI50 (converted)): 813 nM | CC50 (NCI-H460; [20]): 6610 nM | TGI (NCI-H460; read-out: pTGI (converted)): 2450 nM | growth at 100 µM [2]: -49% | growth at 1 µM [3]: 30% | growth at 100 µM [4]: -69% | growth at 10 µM [5]: -80.7% | growth at 1 µM (CCRF-CEM): 32% | growth at 100 µM (SK-MEL-5): -91% | growth at 1 µM [6]: 93% | growth at 10 µM (SK-MEL-2): -85% | GI50 (NCI-H522; read-out: GI50): 2100 nM | CC50 (NCI-H522; [19]): 7330 nM | TGI (NCI-H522; read-out: TGI): 3920 nM | GI50 (NCI-H522; read-out: pGI50 (converted)): 2090 nM | CC50 (NCI-H522; [20]): 7410 nM | TGI (NCI-H522; read-out: pTGI (converted)): 3890 nM | growth at 10 µM (EKVX): -66.9% | GI50 ([7]; read-out: GI50): 1330 nM | CC50 [7, 19]: 9350 nM | TGI ([7]; read-out: TGI): 3530 nM | GI50 ([7]; read-out: pGI50 (converted)): 1320 nM | CC50 [7, 20]: 9330 nM | TGI ([7]; read-out: pTGI (converted)): 3550 nM | LC50 (50% net cell kill) [8]: 5120 nM | GI50 ([8]; read-out: GI50): 1210 nM | TGI ([8]; read-out: TGI): 2490 nM | GI50 ([8]; read-out: pGI50 (converted)): 1200 nM | CC50 [8, 20]: 5130 nM | TGI ([8]; read-out: pTGI (converted)): 2510 nM | growth at 100 µM [9]: -71% | growth at 100 µM (NCI-H23 [10]): -51% | growth at 10 µM [11]: -68.8% | growth at 0.1 µM (NCI-H23 [12]): 95% | GI50 (U-251; read-out: GI50): 535 nM | CC50 (U-251; [19]): 4890 nM | TGI (U-251; read-out: TGI): 1760 nM | GI50 (U-251; read-out: pGI50 (converted)): 537 nM | CC50 (U-251; [20]): 4900 nM | TGI (U-251; read-out: pTGI (converted)): 1780 nM | growth at 10 µM (NCI-H23 [13]): -59% | growth at 10 µM [14]: -18.6% | growth at 0.01 µM (NCI-H23 [15]): 95% | growth at 10 µM (M14): -80.7% | growth at 0.1 µM (MDA-MB-468): 112% | growth at 1 µM (NCI-H23 [16]): 93% | growth at 100 µM [17]: -100% | growth at 0.01 µM [18]: 94%
